Compounds with a hit are over-represented: about 1.8% of the library has one in this group of screens.
Platelet DG rel: platelet dense granule release activity. human platelet-rich plasma, SFLLRN dense granule ATP release, luminescence. inhibition, %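 (compounds screened at 7.5 µM in platelet-rich plasma)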. 300,000 tested, 0.22% active. AID 1663;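 active = mean replicate score, as percent of positive control, at or above 50; inconclusive = mean below 50 but at least one replicate at or above 50; inactive = mean and every replicate below 50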
Rce1 inhib: inhibitors of yeast Ras-converting enzyme; Q03530; yeast membranes, quenched prenylated peptide cleavage fluorescence; calls only; 290,000 tested, 0.27% active;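 active = fall in fluorescence gain of 50% or more versus controls, with final raw signal at or below 3038400; inconclusive = same 50% fall but final raw signal above 3038400; inactive = fall in fluorescence gain under 50%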;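 note: plate controls were neutral control wells for no effect and wells lacking membranes for full effect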
Runt-SMMHC FRET: inhibitors of human RUNX1 Runt domain binding to CBFb-SMMHC. Cerulean-Runt/Venus-CBFb-SMMHC FRET ratio 530/480, 1 h. Q01196+Q13951. inhibition, % at 20 µM. 220,000 tested, 0.74% active;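 active = mean inhibition across duplicate retests at 20 µM reaching about 50%, limit read from the data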;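 note: 0% = DMSO wells and 100% = wells with excess untagged CBFb-SMMHC; inhibitors lower the FRET ratio by blocking Runt binding to CBFb-SMMHC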
Target sequence (Q01196 whole entry, looked up, the tested form may be a part): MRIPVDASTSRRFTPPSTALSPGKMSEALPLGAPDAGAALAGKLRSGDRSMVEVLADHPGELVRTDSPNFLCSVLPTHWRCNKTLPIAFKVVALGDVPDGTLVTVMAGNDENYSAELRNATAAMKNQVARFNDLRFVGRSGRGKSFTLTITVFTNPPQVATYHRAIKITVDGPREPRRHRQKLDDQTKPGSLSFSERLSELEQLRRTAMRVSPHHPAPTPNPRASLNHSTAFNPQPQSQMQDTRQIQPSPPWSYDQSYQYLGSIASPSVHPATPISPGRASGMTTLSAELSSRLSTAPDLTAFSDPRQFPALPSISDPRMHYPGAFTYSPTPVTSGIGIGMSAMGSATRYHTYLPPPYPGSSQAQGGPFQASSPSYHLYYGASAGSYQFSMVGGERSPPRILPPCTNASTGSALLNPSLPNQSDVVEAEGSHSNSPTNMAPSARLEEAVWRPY
Target sequence (Q13951 whole entry, looked up, the tested form may be a part): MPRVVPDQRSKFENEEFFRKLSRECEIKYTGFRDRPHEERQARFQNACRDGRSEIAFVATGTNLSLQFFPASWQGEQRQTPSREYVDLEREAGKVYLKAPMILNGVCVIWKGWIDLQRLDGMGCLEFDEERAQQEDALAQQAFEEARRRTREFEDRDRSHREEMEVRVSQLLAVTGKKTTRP
RanGTP-Imp inh: disruptors of Ran-importin-beta complex formation – biochemical, FRET, CFP-Ran, YFP-importin-beta, homogeneous, primary screen. cell-free CFP-Ran/YFP-importin-beta FRET ratio. 300,000 tested, 1.1% active. AID 2216. inhibition, % (test concentration not listed);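 active = more than half of the replicate wells show a fall in the fluorescence ratio signal beyond about 16%, limit read from the data, passing the limit was not always enough; inconclusive = exactly half of the replicate wells pass the set limit; inactive = fewer than half of replicates pass the limit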;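 note: 0% = DMSO wells and 100% = Ran loaded with GDP instead of GTP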
Runt-CBFb FRET: blocks binding of human RUNX1 Runt domain to CBFb | Cerulean-Runt/Venus-CBFb FRET ratio 530/480, 1 h | inhibition, % at 20 µM | 220,000 tested, 0.46% active | AID 1496;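 active = inhibition over about 50% at 20 µM in the single-dose screen, limit read from the data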;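 note: 0% = DMSO wells and 100% = excess unlabeled CBFb competitor control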
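Assay system: Cerulean-Runt domain fusion protein, energy donor; Signal: fluorescence energy transfer, 422 nm excitation, 530/480 nm emission; Timing: 1 h compound exposure, room temperature; Control set: unlabeled CBFb; Medium: Tris buffer pH 7.5 with salts and BSA; Compound: single test concentration of 20 µM, 1% DMSO final; Probe or stimulus: Venus-CBFb 100 nM.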
YIC counter: counter-screen YIC FRET for RanGTP-importin-beta inhibitors | 1,000 tested, 40% active | Purified YIC probe, intramolecular FRET ratio YFP/CFP | IC50, µM | shares compounds with RanGTP-Imp inh;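 active = fitted half-maximal inhibitory concentration no more than tenfold above the top dose tested; inconclusive = flat fit with 30 to 70% activity, or poor fit; inactive = half-maximal concentration beyond tenfold above the top dose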
An asterisk follows results filed as active.

Results for Cc1ccc(NC(=O)C2CCN(S(=O)(=O)c3ccc(Cl)c(C(F)(F)F)c3)CC2)nc1 ?
Platelet DG rel: 0; Rce1 inhib: inactive; RanGTP-Imp inh: 20*; YIC counter: >50

How did O=C(Nc1ncc2c(n1)-c1ccccc1CC2)C1CC1 do in these assays?
Platelet DG rel: 2; Rce1 inhib: inactive; Runt-SMMHC FRET: -3; RanGTP-Imp inh: 5; Runt-CBFb FRET: 1

Results for CCc1cc(=O)oc2c(CN3CCN(C)CC3)c(O)c(Cl)cc12 ?
Platelet DG rel: 1; Rce1 inhib: inactive; Runt-SMMHC FRET: 91*; RanGTP-Imp inh: 32*; Runt-CBFb FRET: 100*; YIC counter: 33*

How did Cc1ccc(OCC(=O)NNc2c3ccccc3nc3ccccc23)cc1 do in these assays?
Platelet DG rel: -6; Rce1 inhib: inactive; Runt-SMMHC FRET: 24; RanGTP-Imp inh: 36*; Runt-CBFb FRET: 5; YIC counter: >50

Results for C=C1CCN([C@H](C(=O)NCc2ccc(OC)cc2)C(C)C)S(=O)(=O)c2ccccc21 ?
Platelet DG rel: -1; Rce1 inhib: inactive; Runt-SMMHC FRET: -7; RanGTP-Imp inh: -4; Runt-CBFb FRET: -1

What do the screens show for `COC(=O)COc1ccc2c(c1)O/C(=C\c1ccco1)C2=O`?
Platelet DG rel: 2; Rce1 inhib: inactive; RanGTP-Imp inh: 18*; YIC counter: 29*

What do the screens show for `O=[N+]([O-])c1cccc(-c2n[nH]c(=S)n2-c2ccc(Br)cc2)c1`?
Platelet DG rel: 0; Rce1 inhib: inactive; Runt-SMMHC FRET: 13; RanGTP-Imp inh: 23*; Runt-CBFb FRET: 1; YIC counter: >50

What do the screens show for `S=C(Nc1ccccc1)c1nc2ccccc2s1`?
Platelet DG rel: 2; Rce1 inhib: inactive; Runt-SMMHC FRET: -1; RanGTP-Imp inh: inconclusive; Runt-CBFb FRET: 0

Results for O=C(Cc1ccccc1C(=O)O)Nc1cccc2ccccc12 ?
Platelet DG rel: 3; RanGTP-Imp inh: 21*; YIC counter: >50

What do the screens show for `COc1ccc(CCNC(=O)c2cc3c(=O)n4cccc(C)c4nc3n(CC3CCCO3)c2=N)cc1` (stereo not given)?
Platelet DG rel: 0; Rce1 inhib: inactive; RanGTP-Imp inh: -9

Results for COCCNC(=S)N1CCCN(c2nc3cc(C)ccc3cc2C#N)CC1 ?
Platelet DG rel: 18; Rce1 inhib: inactive; RanGTP-Imp inh: 18*; YIC counter: 31*

What do the screens show for `Cc1cc(S(=O)(=O)N2CCN(c3ccccc3C)CC2)ccc1F`?
Platelet DG rel: 6; Rce1 inhib: inactive; Runt-SMMHC FRET: -1; RanGTP-Imp inh: -2; Runt-CBFb FRET: -1

What do the screens show for `COc1ccc(/C=N/N2C(=N)SCC2=O)cc1`?
Platelet DG rel: 2; Rce1 inhib: inactive; Runt-SMMHC FRET: -1; RanGTP-Imp inh: -3; Runt-CBFb FRET: 0

Results for COc1ccc(-c2c(N)nnc3c2[nH]c2ccccc23)cc1OC ?
Platelet DG rel: 2; Rce1 inhib: inactive; Runt-SMMHC FRET: 4; RanGTP-Imp inh: 27*; Runt-CBFb FRET: 0; YIC counter: >50

Results for Cc1cc2c(c(=O)n1CCN(C)C)C(c1ccncc1)C(C#N)=C(N)O2 (stereo not given) ?
Platelet DG rel: -3; Rce1 inhib: inactive; Runt-SMMHC FRET: -2; RanGTP-Imp inh: -2; Runt-CBFb FRET: 0

Results for Cc1cccc(OCC(=O)NNc2c3ccccc3nc3ccccc23)c1 ?
Platelet DG rel: 1; Rce1 inhib: inactive; Runt-SMMHC FRET: 15; RanGTP-Imp inh: 33*; Runt-CBFb FRET: 10; YIC counter: >50

Results for Cc1csc2ncnc(NC3CCN(Cc4ccccc4)CC3)c12 ?
Platelet DG rel: -8; Rce1 inhib: inactive; Runt-SMMHC FRET: -6; RanGTP-Imp inh: 19*; Runt-CBFb FRET: 1; YIC counter: >50

How did COc1cc(NS(=O)(=O)c2cn(C)cn2)cc(OC)c1OC do in these assays?
Platelet DG rel: 6; Rce1 inhib: inactive; RanGTP-Imp inh: -1

How did COc1cc2c(cc1OC)C(c1ccccc1O)NCC2 (stereo not given) do in these assays?
Platelet DG rel: 2; Rce1 inhib: inactive; RanGTP-Imp inh: -1

What do the screens show for `CCN(CC)C(=O)Cn1c(=O)oc2ccccc21`?
Platelet DG rel: -2; Rce1 inhib: inactive; Runt-SMMHC FRET: 2; RanGTP-Imp inh: 0; Runt-CBFb FRET: 2

What do the screens show for `CC(=O)c1c(N2CCN(C)CC2)nc(=S)n(-c2cc(C)ccc2C)c1C`?
Platelet DG rel: 2; Rce1 inhib: inactive; Runt-SMMHC FRET: 74*; RanGTP-Imp inh: 34*; Runt-CBFb FRET: 42; YIC counter: >50

Results for Cc1ccc(Nc2cc(C)nn2-c2nc(C)cc(C)n2)cc1 ?
Platelet DG rel: 1; Rce1 inhib: inactive; Runt-SMMHC FRET: -2; RanGTP-Imp inh: 24*; Runt-CBFb FRET: -1; YIC counter: >50

What do the screens show for `CCN(CC)S(=O)(=O)c1ccc(/C=C/C(=O)Nc2ccc(F)cc2F)cc1`?
Platelet DG rel: 0; Rce1 inhib: inactive; Runt-SMMHC FRET: 0; RanGTP-Imp inh: 21*; Runt-CBFb FRET: 0; YIC counter: >50

What do the screens show for `COc1cc(C2CC(=O)Oc3c2c(=O)n(C)c2ccccc32)cc(OC)c1OC` (stereo not given)?
Platelet DG rel: -5; Rce1 inhib: inactive; RanGTP-Imp inh: 1

Results for CCOC(=O)c1cc(-c2ccccc2)sc1NC(=O)C(C)Sc1nnc(C)s1 (stereo not given) ?
Platelet DG rel: -4; Rce1 inhib: inactive; Runt-SMMHC FRET: -4; RanGTP-Imp inh: inconclusive; Runt-CBFb FRET: -7

Results for Cc1ccc(/C=N/Nc2ccnc3cc(Cl)ccc23)c(C)c1 ?
Platelet DG rel: -7; Rce1 inhib: inactive; Runt-SMMHC FRET: -21; RanGTP-Imp inh: -5; Runt-CBFb FRET: -19

How did N#CC1=C(N)N(c2ccccc2)C(=O)C1 do in these assays?
Platelet DG rel: -5; Runt-SMMHC FRET: -26; RanGTP-Imp inh: -5; Runt-CBFb FRET: -5

What do the screens show for `N#Cc1c(-c2ccc3c(c2)OCO3)ccn2nc(-c3cccc(C(F)(F)F)c3)nc12`?
Platelet DG rel: -8; Rce1 inhib: inactive; Runt-SMMHC FRET: 30; RanGTP-Imp inh: 20*; Runt-CBFb FRET: -6; YIC counter: 22*

What do the screens show for `CN(C)c1ccc(-c2nnc(-c3ccccc3F)o2)cc1`?
Platelet DG rel: 0; Rce1 inhib: inactive; RanGTP-Imp inh: 1

Screening data from PubChem BioAssay.
